Results pooled from the literature.
Lines come from different studies, so protocols differ.
CA9: Carbonic anhydrase 9 (CA9, Homo sapiens, UniProt Q16790)
ART1: ART1 (Homo sapiens, UniProt P52961)
GUK1: GUK1 (Homo sapiens, UniProt Q16774)
PADI4: Protein-arginine deiminase type-4 (PADI4, Homo sapiens, UniProt Q9UM07)

Structure (SMILES) | target | test | setting | quantity | result
N#CSCc1cc(=O)oc2cc(O)ccc12 | CA9 | enzyme activity, inhibitor, stopped-flow |  | Ki | 0.0274 µM
Nc1ncnc2c1ncn2[C@@H]1O[C@H](COP(=O)(O)OP(=O)(O)OC[C@H]2OC(O)[C@H](O)[C@@H]2O)[C@@H](O)[C@H]1O (some centres unmarked) | ART1 | enzyme activity, inhibitor, fluorescence |  | Ki | 4900 µM
Cc1ccc(-n2cc(CNC(=O)c3ccc(=O)oc3)nn2)cc1 | CA9 | enzyme activity, inhibitor, stopped-flow |  | Ki | 14.5 µM
CC[C@H](C)[C@H](NC(=O)[C@H](CCC(=O)O)NC(=O)[C@H](CO)NC(=O)[C@@H](NC(=O)[C@@H](N)CO)C(C)C)C(=O)N[C@@H](CCC(N)=O)C(=O)N[C@@H](CC(C)C)C(=O)N[C@@H](CCSC)C(=O)N[C@@H](Cc1cnc[nH]1)C(=O)N[C@@H](CC(N)=O)C(=O)N[C@@H](CC(C)C)C(=O)NCC(=O)N[C@@H](CCCCN)C(=O)N[C@@H](Cc1cnc[nH]1)C(=O)N[C@@H](CC(C)C)C(=O)N[C@@H](CC(N)=O)C(=O)N[C@@H](CO)C(=O)N[C@@H](CCSC)C(=O)N[C@@H](CCC(=O)O)C(=O)N[C@@H](CCCNC(=N)N)C(=O)N[C@H](C(=O)N[C@@H](CCC(=O)O)C(=O)N[C@@H](Cc1c[nH]c2ccccc12)C(=O)N[C@@H](CC(C)C)C(=O)N[C@@H](CCCNC(=N)N)C(=O)N[C@@H](CCCCN)C(=O)N[C@@H](CCCCN)C(=O)N[C@@H](CC(C)C)C(=O)N[C@@H](CCC(N)=O)C(=O)N[C@@H](CC(=O)O)C(=O)N[C@H](C(=O)N[C@@H](Cc1cnc[nH]1)C(=O)N[C@@H](CC(N)=O)C(=O)N[C@@H](Cc1ccccc1)C(N)=O)C(C)C)C(C)C | Albumin (ALB, Bos taurus, UniProt P02769) | binding, BLI |  | Kd | 1.61 µM
O=C(OCc1cn(-c2ccc(Cl)cc2)nn1)c1ccc(=O)oc1 | CA9 | enzyme activity, inhibitor, stopped-flow |  | Ki | 21.9 µM
NC(=O)c1cccnc1 | ART1 | enzyme activity, inhibitor, fluorescence |  | Ki | 8300 µM
Nc1ncnc2c1ncn2[C@@H]1O[C@H](CO[P@](=O)(O)O[P@](=O)(O)O[P@@](=O)(O)S)[C@@H](O)[C@H]1O | GUK1 | binding, ITC |  | Kd | 40 µM
N=C(CCl)NCCC[C@H](NC(=O)c1cnc2cc(Br)ccc2c1)C(=O)NCc1ccccc1 | PADI4 | enzyme activity, inhibitor, fluorescence | with preincubation | IC50 | 0.409 µM
O=C(NCc1cn(-c2ccc([N+](=O)[O-])cc2)nn1)c1ccc(=O)oc1 | CA9 | enzyme activity, inhibitor, stopped-flow |  | Ki | 7.5 µM
N#CSCCCCOc1ccc2c(-c3ccccc3)cc(=O)oc2c1 | CA9 | enzyme activity, inhibitor, stopped-flow |  | Ki | 0.258 µM
CN(C)c1ccc2cc(C(=O)N[C@@H](CCCN=C(N)CCl)C(=O)NCc3ccccc3)ccc2c1 | PADI4 | enzyme activity, inhibitor, fluorescence | with preincubation | IC50 | 2.86 µM
O=C(O)CCc1ccccc1 | Inward rectifier potassium channel 2 (KCNJ2, Homo sapiens, UniProt P63252) | binding, MST |  | Kd | 2110 µM
Cc1cc(C)nc(Nc2ccc(C(=O)N[C@@H](CCCNC(=N)CCl)C(=O)NCc3ccccc3)cn2)c1 | PADI4 | enzyme activity, inhibitor, fluorescence | with preincubation | IC50 | 1.02 µM
Nc1nc2c(ncn2[C@@H]2O[C@H](COP(=O)(O)O)[C@@H](O)[C@H]2O)c(=O)[nH]1 | GUK1 | binding, ITC |  | Kd | 39 µM
